# This is a sample that favours compounds with a hit; in the whole collection about 2.2% have one here.
# PfGluPho inh – PfG6PD (Plasmodium falciparum) enzyme inhibition; PfGluPho enzyme, NADPH resazurin-diaphorase fluorescence; inhibition, % at 20 µM; actives 0.78% (n = 350,000); AID 504690;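 active = inhibition reaching at least a set limit at 20 µM in the primary screen, cut at about 59% in these data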;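 note: 0% = DMSO wells with substrate and 100% = DMSO wells lacking glucose-6-phosphate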
# HKDC1 inhibitor – HKDC1 (human) hexokinase inhibition. Q2TB90. recombinant HKDC1, G6PDH/diaphorase resazurin coupled fluorescence. inhibition, % at 20 µM. actives 0.16% (n = 340,000);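 active = inhibition above about 35% when tested at 20 µM, limit read from the data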;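 note: plate controls were DMSO wells with enzyme for no effect and DMSO wells lacking enzyme for full effect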
# Target sequence (Q2TB90 whole entry, looked up): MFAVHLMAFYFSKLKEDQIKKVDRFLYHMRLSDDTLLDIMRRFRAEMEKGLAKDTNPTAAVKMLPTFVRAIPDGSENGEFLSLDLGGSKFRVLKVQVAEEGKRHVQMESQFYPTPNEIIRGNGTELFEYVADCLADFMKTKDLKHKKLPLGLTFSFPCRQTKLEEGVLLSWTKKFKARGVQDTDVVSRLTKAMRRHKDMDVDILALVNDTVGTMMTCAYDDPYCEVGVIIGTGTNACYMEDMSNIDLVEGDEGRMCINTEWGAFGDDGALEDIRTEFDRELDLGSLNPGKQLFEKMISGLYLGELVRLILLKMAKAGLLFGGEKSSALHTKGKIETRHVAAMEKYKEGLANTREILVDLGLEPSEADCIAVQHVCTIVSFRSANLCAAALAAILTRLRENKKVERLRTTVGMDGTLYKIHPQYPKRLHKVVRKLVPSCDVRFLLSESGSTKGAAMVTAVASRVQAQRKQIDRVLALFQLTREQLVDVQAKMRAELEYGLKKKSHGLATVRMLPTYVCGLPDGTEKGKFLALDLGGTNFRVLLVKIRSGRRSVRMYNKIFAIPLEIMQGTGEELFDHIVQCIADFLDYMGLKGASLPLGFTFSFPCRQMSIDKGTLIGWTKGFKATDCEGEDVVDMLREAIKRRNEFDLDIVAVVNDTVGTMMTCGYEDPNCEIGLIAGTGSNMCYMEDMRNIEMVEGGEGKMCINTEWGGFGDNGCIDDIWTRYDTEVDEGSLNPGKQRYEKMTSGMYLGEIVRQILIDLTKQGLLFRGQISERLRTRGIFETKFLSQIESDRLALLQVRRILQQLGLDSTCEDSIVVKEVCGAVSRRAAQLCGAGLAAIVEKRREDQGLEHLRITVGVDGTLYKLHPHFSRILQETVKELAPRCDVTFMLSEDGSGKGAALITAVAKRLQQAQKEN
#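 Test system: HK5 enzyme. Quantity: 5 µg/mL HK5 final. Reagent: glucose and ATP substrates. Schedule: 90 min reaction incubation at room temperature, dark. Technique: resazurin-to-resorufin fluorescence via G6PDH and diaphorase coupling, 525/613 nm. Control set: DMSO wells with and without enzyme mix.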
# Neddyl block – blocks human cullin neddylation | P61081+Q13564 | TR-FRET cullin neddylation, biochemical | inhibition, % at 25 µM | actives 0.58% (n = 360,000); in the data active = inhibition above about 36%
# PfM18AAP inh – PfM18AAP enzyme inhibition; recombinant PfM18AAP, H-Glu-NHMec fluorogenic cleavage; inhibition, % at 7.35 µM; actives 1.2% (n = 290,000);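 active = inhibition above the campaign mean inhibition over all tested compounds plus 3 SD, cut at about 28% in these data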;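 note: 0% = plate median of test compound wells and 100% = 2 mM ZnCl2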
# * hit, by the source's call; x = no result shown.
SMILES,PfGluPho inh,HKDC1 inhibitor,Neddyl block,PfM18AAP inh
O=C(Nc1ccc(Cl)cc1Cl)c1cccc(N2C(=O)C=CC2=O)c1,113*,-7,4,x
Cc1nc(NC(=O)c2ccccc2)sc1Cc1ccc2c(c1)OCO2,19,16,0,-1
CC1(C)Cc2c(C#N)c(NCCO)nc(-c3ccco3)c2CO1,21,1,39*,11
Nc1ccc(Br)c2cccnc12,63*,30,-51,24
C=CCNC(=S)NNC(=O)c1ccc(Br)cc1,-1,-13,3,7
CCCCN(C)C(=O)c1cc2cc3ccc(OC)cc3nc2s1,15,8,43*,15
O=[N+]([O-])c1cccc(-c2n[nH]c(=S)n2Cc2ccccc2)c1,20,13,-19,29*
Cc1ccc(C)c(S(=O)(=O)C(C#N)c2nc3ccccc3nc2N2CCCC2)c1 (stereo unspecified),-1,13,7,0
COc1ccc(C(c2c(NC(=O)c3ccco3)sc(C)c2C)N2CCOCC2)cc1 (stereo unspecified),-14,3,45*,x
CCOC(=O)c1c(/N=C/c2cc(OC)cc([N+](=O)[O-])c2O)sc(C)c1C,7,2,-35,28*
NC(=O)/C(=C/c1ccco1)NC(=O)c1ccc(Br)o1,1,3,4,29*
C/C(=N\NC(=S)NCC(C)(C)C)c1cc(F)cc(F)c1O,-31,-1,45*,5
Cc1ccccc1C(=O)Nc1sc2c(c1C(=O)O)CCC2,8,-8,21,3
COc1ccc(S(=O)(=O)N2CCC(C(=O)N(C)Cc3ccc(C)o3)CC2)cc1OC,3,-3,11,x
CSc1ccccc1NC(=O)c1cc2c(=O)n3ccccc3nc2s1,3,-4,48*,-4
CCCCCCn1cc(C(=O)O)c(=O)c2cc(F)c(N3CCN(C)CC3)cc21,14,-3,45*,-2
Cc1ccc(C)c(/C=N/Nc2nc3ccccc3c(=O)n2O)c1,19,-6,10,31*
COc1ccc(C(=O)C=Cc2ccc3c(c2)OCO3)cc1OC,16,x,-23,x
COc1ccc(C2(C)NC(=O)N(CC(=O)NCc3ccccc3)C2=O)cc1OC (stereo unspecified),6,-2,1,-7
CC(=Nc1ccc(C)cc1C)c1sc2ccccc2c1O,10,11,44*,-11
CCOC(=O)c1ccc(Nc2cc(C)nc(N3CCOCC3)n2)cc1,21,2,x,-3
CCN(CC)c1ccc(N=Cc2ccc([N+](=O)[O-])o2)cc1,69*,5,-7,17
O=C(NCc1ccco1)c1ccc2c(c1)OCCO2,-8,1,-4,1
COC(=O)[C@@]12C[C@@H](CC(=O)NCC34CC5CC(CC(C5)C3)C4)C(=O)N(Cc3ccco3)C1=CCC(C)(C)C2,x,x,-10,x
Cc1cc(NC(=O)CSc2nnc(CNC(=O)c3ccccc3)o2)no1,-8,2,8,10
SMILES,PfGluPho inh,HKDC1 inhibitor,Neddyl block,PfM18AAP inh
Cc1noc(C)c1COc1ccc(C(=O)NCc2cccs2)cc1,-24,-4,5,x
CCCCC(=O)N(C)c1c(C)nc2ccc(C(=O)N3CCN(C(=O)c4ccco4)CC3)cn12,x,x,1,x
COc1ccc(-n2sc3ccc(F)cc3c2=O)cc1,112*,5,-25,x
O=C(O)c1cc(N=Cc2c(O)c3ccccc3oc2=O)ccc1O,9,9,43*,12
CC(C(=O)Nc1ccc(C(=O)O)c(O)c1)N1C(=O)/C(=C\c2ccco2)SC1=S (stereo unspecified),5,14,-2,28*
CCn1nccc1NC(=O)c1ccc2sc([C@@H]3O[C@H](CO)[C@H](O)[C@H](O)[C@H]3O)nc2c1,x,x,7,x
O=C(Nc1ccc2oc(=O)ccc2c1)c1cc2ccccc2o1,38,-3,34,-3
c1ccc(C2CSc3ccccc3N2)cc1 (stereo unspecified),26,-2,-6,41*
COc1ccc(-c2ccn(-c3cccc(F)n3)n2)cc1,27,-8,8,32*
Cc1ccc(Nc2ncc3c(n2)CC(C)(C)CC3=O)cc1,-13,-7,x,8
C#CCOCCOCCOCCNc1nc(N2CCN(C(=O)C(Cc3cc4ccccc4[nH]3)n3cc(C(N)C(C)CC)nn3)CC2)nc(N2CCN(C(=O)C(Cc3cc4ccccc4[nH]3)n3cc(C(N)C(C)CC)nn3)CC2)n1 (stereo unspecified),61*,28,-21,-15
O=C(NNc1ccc([N+](=O)[O-])cc1)C1C2CCCCC21 (stereo unspecified),-1,-16,-2,59*
CC(C(=O)N(C)C1CCS(=O)(=O)C1)N1C(=O)/C(=C/c2ccco2)SC1=S (stereo unspecified),19,7,-2,31*
COc1ccc(NC(=O)CSc2nnc(-c3ccco3)c(-c3ccco3)n2)cc1OC,42,12,-28,31*
O=C(NC1CC2CCCC(C1)N2C(=O)Nc1cccc(F)c1)C1CC1 (stereo unspecified),2,-2,8,-3
O=C(O)c1cccc(N2C(=O)c3cc([N+](=O)[O-])cc4cc([N+](=O)[O-])cc(c34)C2=O)c1,52,19,-49,-73
O=C(Nc1nnc(-c2ccccc2Cl)o1)c1cccnc1,-13,-3,-8,30*
C=CCC(=O)NC1CC(C)(C)Cc2c1cnn2-c1ccccc1C (stereo unspecified),9,-3,-2,-2
Cc1ccccc1NS(=O)(=O)c1ccc(-c2ccc(=O)[nH]n2)o1,-7,-2,-17,-6
CN1C(=O)/C(=C/c2ccc(OCc3ccc(F)cc3)cc2)NC1=S,16,4,0,-6
CCCOc1ccc(C(=O)CCC(=O)OCC(=O)N(C)c2c(N)n(Cc3ccccc3)c(=O)[nH]c2=O)cc1,-6,6,-1,-1
O=C(Nc1nnc(CSCc2ccc(Cl)cc2)s1)c1cccc([N+](=O)[O-])c1,52,-1,-10,-3
COc1ccc(S(=O)(=O)N2CCCCC2)cc1NC(=O)C1CC1C (stereo unspecified),-10,-2,-15,x
CC(C)NC(=O)c1cc2c(=O)n3ccccc3nc2s1,7,-6,2,7
O=C(N/N=C/c1nn(-c2ccccc2)cc1-c1ccc(Cl)cc1)c1ccncc1,x,x,x,4
SMILES,PfGluPho inh,HKDC1 inhibitor,Neddyl block,PfM18AAP inh
CCOC(=O)c1cc(-c2ccccc2)nc2ccc(C)cc12,16,0,40*,-1
CCCCNC(=O)O[C@H]1C[C@@H]2CCN3C(=O)CCC[C@H]([C@H]1Cc1ccccc1)[C@H]23,0,-3,-15,-9
Cc1nnc(NC(=O)CSc2nnc(-c3ccco3)o2)s1,0,-2,-5,29*
COc1cc(/C=C(\C#N)C(=O)NCCc2ccccc2)cc(OC)c1O,15,2,-40,7
COc1ccc(-c2cc(C(=O)N3CCN(c4ccccc4O)CC3)c3ccccc3n2)cc1,13,3,38,x
COc1cccc(/C=N/N2CCOCC2)c1O,11,-9,13,-9
O=C(NCCCn1ccnc1)c1ccc(Cl)s1,-10,-6,1,-4
